Reference: article PMC7231760 (International Journal of Nanomedicine, 2020)

Legend:
HCV NS3 helicase = HCV NS3 helicase (Hepatitis C virus genotype 1a, UniProt P27958); assay: Anti-HCV NS3 helicase assay; assay type: biochemical
Method in brief: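 Test samples were dissolved in DMSO; thioflavin S or 0.8% DMSO served as controls. ATP was added from a 5 mM solution. Fluorescence was read at t0 and after 1 h at 25°C. Ratio_RFU = RFU_t60/RFU_t0, and percent inhibition was calculated.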

HCV NS3 protease = HCV NS3 protease (Hepatitis C virus, UniProt P27958); assay: Anti-HCV NS3 protease assay; assay type: biochemical; conditions: SNPs of total extract and petroleum ether fraction, controls (Table 2)
HCV NS3 protease, sequence (P27958 1027-1657): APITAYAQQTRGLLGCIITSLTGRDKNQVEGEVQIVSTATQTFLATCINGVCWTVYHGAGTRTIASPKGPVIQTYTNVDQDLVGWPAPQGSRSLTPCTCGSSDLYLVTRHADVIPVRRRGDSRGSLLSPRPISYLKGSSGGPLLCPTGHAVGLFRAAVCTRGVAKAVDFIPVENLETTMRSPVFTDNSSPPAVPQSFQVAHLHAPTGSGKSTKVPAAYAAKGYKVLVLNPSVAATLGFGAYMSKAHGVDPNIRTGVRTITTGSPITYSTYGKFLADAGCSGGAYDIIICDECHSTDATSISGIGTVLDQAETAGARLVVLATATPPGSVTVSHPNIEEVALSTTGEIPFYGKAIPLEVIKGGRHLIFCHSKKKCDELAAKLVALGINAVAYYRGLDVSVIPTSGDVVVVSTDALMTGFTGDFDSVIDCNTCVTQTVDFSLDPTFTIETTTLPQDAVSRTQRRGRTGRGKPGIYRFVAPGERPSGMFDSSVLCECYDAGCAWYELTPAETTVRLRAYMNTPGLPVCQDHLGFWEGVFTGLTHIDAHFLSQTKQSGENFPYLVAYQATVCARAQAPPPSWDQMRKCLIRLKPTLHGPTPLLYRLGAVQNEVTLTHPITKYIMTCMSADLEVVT

HCV NS3 helicase, sequence (P27958 1192-1657 limits assumed): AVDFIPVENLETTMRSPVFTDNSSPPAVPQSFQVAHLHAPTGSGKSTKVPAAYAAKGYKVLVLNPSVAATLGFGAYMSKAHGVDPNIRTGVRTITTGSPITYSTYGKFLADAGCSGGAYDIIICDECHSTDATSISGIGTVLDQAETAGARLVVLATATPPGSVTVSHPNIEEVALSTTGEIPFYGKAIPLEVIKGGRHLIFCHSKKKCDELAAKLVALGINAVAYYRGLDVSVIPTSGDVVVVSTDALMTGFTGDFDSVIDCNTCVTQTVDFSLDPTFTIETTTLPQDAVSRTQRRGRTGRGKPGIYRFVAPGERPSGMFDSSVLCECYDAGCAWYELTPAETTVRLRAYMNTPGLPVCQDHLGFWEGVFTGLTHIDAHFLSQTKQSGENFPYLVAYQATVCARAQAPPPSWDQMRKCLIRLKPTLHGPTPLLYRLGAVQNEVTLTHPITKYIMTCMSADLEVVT

IC50 (HCV NS3 helicase) [µM] | Compound | IC50 NS3 Helicase (HCV NS3 helicase; SNPs of total extract and petroleum ether fraction, controls (Table 2)) [µg/mL] | IC50 NS3 Protease (HCV NS3 protease) [µg/mL]
 | O=[N+]([O-])[O-].[Ag+] [AgNO3] | 77.72 ± 4.57 | 52.67 ± 0.33
19.1 | NC(=O)c1ncn([C@@H]2O[C@H](CO)[C@@H](O)[C@H]2O)n1 [Ribavirin] |  | 
